For assay [1], the target named is T1, GABA-A receptor; alpha-1/beta-3/gamma-2 (Homo sapiens, UniProt P14867+P18507+P28472).
T1 sequence (P14867 whole entry): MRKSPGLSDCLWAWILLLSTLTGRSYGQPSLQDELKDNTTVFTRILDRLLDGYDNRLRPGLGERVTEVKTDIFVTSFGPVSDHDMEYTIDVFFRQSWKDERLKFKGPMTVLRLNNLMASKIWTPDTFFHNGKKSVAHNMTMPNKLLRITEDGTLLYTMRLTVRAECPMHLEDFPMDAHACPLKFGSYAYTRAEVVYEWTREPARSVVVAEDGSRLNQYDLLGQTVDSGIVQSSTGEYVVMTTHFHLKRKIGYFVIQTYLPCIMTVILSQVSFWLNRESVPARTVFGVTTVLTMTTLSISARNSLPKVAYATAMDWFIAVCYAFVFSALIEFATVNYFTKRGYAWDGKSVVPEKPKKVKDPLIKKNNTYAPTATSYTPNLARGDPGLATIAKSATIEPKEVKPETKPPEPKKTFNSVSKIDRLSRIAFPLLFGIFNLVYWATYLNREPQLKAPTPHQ
T1 sequence (P18507 whole entry): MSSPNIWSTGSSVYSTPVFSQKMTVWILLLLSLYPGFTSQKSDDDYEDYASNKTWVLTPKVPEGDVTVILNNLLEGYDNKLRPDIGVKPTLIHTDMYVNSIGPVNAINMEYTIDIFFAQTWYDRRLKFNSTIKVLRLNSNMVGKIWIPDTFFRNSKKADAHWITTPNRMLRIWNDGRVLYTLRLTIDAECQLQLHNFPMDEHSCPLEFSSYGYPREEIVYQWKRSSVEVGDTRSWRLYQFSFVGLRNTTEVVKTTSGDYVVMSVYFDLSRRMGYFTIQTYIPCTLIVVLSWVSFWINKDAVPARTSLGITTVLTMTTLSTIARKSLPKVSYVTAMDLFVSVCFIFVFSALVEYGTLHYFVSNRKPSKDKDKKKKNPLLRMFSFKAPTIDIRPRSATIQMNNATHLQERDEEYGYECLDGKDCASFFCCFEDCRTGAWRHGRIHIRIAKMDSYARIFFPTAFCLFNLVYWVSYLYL
T1 sequence (P28472 whole entry): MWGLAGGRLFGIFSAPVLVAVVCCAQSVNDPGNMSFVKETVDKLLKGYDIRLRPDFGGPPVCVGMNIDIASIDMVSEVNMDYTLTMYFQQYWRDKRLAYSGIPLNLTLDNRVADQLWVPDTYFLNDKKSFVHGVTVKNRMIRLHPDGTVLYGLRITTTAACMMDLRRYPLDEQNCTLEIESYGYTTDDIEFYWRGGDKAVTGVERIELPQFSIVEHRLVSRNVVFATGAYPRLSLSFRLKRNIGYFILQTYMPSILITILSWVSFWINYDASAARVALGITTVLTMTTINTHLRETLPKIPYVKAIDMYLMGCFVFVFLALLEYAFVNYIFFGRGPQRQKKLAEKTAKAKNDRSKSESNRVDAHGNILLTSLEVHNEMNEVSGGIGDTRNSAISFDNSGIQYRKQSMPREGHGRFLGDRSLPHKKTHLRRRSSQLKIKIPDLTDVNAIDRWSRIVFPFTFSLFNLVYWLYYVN
Description: Binding affinity for human recombinant gamma-aminobutyric-acid (GABA) A receptor alpha-1-beta-3-gamma-2. The format is protein-complex assay.

Assay [2] deals with T2, GABA-A receptor; alpha-5/beta-3/gamma-2 (Homo sapiens, UniProt P18507+P28472+P31644).
T2 sequence (P18507 whole entry): T1 sequence (P18507 whole entry)
T2 sequence (P28472 whole entry): T1 sequence (P28472 whole entry)
T2 sequence (P31644 whole entry): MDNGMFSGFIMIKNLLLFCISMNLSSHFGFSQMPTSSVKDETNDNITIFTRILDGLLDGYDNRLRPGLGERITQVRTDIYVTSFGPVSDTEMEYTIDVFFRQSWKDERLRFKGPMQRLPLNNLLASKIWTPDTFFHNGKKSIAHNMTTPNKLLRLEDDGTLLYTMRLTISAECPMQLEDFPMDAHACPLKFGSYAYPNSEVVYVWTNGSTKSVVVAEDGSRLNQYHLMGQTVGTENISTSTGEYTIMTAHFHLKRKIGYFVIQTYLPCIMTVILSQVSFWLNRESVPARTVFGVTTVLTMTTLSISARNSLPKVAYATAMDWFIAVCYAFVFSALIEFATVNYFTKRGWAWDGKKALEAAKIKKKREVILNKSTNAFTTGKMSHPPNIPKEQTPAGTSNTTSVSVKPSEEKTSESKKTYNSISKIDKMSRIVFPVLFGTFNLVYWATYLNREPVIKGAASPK
Description: Binding affinity for human recombinant gamma-aminobutyric-acid (GABA) A receptor alpha-5-beta-3-gamma-2. Format: protein-complex assay.

Assay [3] concerns the target T3, GABA-A receptor; alpha-3/beta-3/gamma-2 (Homo sapiens, UniProt P18507+P28472+P34903).
T3 sequence (P18507 whole entry): T1 sequence (P18507 whole entry)
T3 sequence (P28472 whole entry): T1 sequence (P28472 whole entry)
T3 sequence (P34903 whole entry): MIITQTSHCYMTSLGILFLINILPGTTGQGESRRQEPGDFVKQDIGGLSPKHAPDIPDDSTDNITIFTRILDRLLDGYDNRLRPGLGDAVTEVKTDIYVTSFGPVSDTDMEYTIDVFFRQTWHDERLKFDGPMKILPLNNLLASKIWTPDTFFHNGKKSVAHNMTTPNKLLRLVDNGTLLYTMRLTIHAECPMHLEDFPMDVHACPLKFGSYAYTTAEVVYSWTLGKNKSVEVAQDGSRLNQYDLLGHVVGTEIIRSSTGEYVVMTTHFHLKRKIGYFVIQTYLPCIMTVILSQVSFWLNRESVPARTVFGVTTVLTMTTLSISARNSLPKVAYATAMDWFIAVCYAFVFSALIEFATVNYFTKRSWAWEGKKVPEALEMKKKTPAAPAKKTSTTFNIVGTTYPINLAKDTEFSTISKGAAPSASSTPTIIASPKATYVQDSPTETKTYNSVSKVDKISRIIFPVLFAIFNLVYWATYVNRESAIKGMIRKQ
Description: Binding affinity for human recombinant gamma-aminobutyric-acid (GABA) A receptor alpha-3-beta-3-gamma-2. Format: protein-complex assay.

In assay [4] the target is GABA-A receptor; alpha-6/beta-3/gamma-2 (Homo sapiens, UniProt P18507+P28472+Q16445). Description: Binding affinity for human recombinant gamma-aminobutyric-acid (GABA) A receptor alpha-6-beta-3-gamma-2. The format is protein-complex assay. A digest of the protocol:
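Ltk⁻ cells expressing human α6β3γ2 were harvested by scraping into PBS, centrifuged at 3000g and resuspended in 10 mM KH₂PO₄/100 mM KCl (pH 7.4). Incubation was 1 h at 4 °C with filter harvest and scintillation counting.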

The nature of assay [5]: Selectivity ratio of alpha1 beta-3 gamma2 GABA A / BzR and alpha5 beta-3 gamma2 GABA A / BzR.
The target of assay [6] is T4, GABA-A receptor; alpha-2/beta-3/gamma-2 (Homo sapiens, UniProt P18507+P28472+P47869).
T4 sequence (P18507 whole entry): T1 sequence (P18507 whole entry)
T4 sequence (P28472 whole entry): T1 sequence (P28472 whole entry)
T4 sequence (P47869 whole entry): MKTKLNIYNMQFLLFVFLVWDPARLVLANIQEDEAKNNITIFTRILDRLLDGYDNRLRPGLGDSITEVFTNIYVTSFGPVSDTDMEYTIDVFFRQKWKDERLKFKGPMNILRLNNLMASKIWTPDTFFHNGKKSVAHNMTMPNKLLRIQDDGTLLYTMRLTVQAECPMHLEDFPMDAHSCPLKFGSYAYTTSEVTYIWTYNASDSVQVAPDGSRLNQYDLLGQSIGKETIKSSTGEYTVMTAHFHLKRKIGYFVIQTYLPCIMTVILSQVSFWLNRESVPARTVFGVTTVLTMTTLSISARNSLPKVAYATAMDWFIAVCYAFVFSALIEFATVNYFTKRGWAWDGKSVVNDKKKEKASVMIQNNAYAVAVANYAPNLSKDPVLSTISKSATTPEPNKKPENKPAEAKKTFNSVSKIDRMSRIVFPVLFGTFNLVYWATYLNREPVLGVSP
The assay can be described thus: Binding affinity to human recombinant gamma-aminobutyric-acid (GABA) A receptor alpha-2-beta-3-gamma-2. The format is protein-complex assay.

Some results are limits rather than exact numbers.

Chain of GABA-A receptor; alpha-6/beta-3/gamma-2 (Q16445 whole entry, one chain of several): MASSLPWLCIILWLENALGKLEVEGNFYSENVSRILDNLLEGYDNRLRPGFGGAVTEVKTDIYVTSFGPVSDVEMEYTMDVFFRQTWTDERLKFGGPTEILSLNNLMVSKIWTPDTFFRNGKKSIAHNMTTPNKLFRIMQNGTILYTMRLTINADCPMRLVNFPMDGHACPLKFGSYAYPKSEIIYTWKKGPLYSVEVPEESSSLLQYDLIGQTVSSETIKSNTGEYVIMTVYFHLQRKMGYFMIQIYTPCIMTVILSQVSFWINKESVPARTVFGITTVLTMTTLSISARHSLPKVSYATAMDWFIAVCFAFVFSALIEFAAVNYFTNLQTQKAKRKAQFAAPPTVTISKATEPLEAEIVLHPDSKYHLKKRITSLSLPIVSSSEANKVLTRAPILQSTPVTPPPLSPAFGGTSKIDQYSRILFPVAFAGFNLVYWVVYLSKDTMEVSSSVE

As a reminder, the Ki is the dissociation constant of the complex between target and ligand, obtained from inhibition or displacement. Regarding `COc1ccc(-n2nc3c4ccc(OC)cc4[nH]cc-3c2=O)cc1`, the Ki in assay [1] came out at 0.34 nM; in assay [2], 0.52 nM; in assay [3] it was 0.79 nM; in assay [4], 10 nM.
Consider `[N-]=[N+]=Nc1ccc2c(c1)C(c1ccccc1N=[N+]=[N-])=NCC(=O)N2`, for which the Ki in assay [1] was 2160 nM; in assay [2] it was 1640 nM; in assay [3], 4620 nM; in assay [4], > 1000 nM. In addition, the Ratio in assay [5] was determined as 1.32.
As for `CCOC(=O)c1ncn2c1[C@@H]1CCCN1C(=O)c1cc(OC)ccc1-2`, in assay [3], the Ki is 24.5 nM. For the same compound, the Ratio in assay [5] is 108.
Regarding `O=C1CN=C(c2ccccc2[N+](=O)[O-])c2cc(Br)ccc2N1`, the Ki was 31 nM in assay [6], 199 nM in assay [2], 52 nM in assay [3] and > 3000 nM in assay [4]. In addition, the Ratio in assay [5] was 0.08.
As to `Cc1nnc2n1-c1ccc(Cl)cc1C(c1ccccc1Cl)=NC2` [TRIAZOLAM], the figures for the Ki in assay [6] and in assay [4] were 0.59 nM and > 10000 nM, respectively.
`CN1C(=O)CN=C(c2ccccc2[N+](=O)[O-])c2cc([N+](=O)[O-])ccc21`: the inhibition constant Ki was 0.49 nM in assay [1], 7.7 nM in assay [2], 0.76 nM in assay [3] and > 10000 nM in assay [4]. In assay [5], the Ratio amounted to 0.06.
For the compound `C#Cc1ccc(-n2[nH]c3c(cnc4ccccc43)c2=O)cc1`, the Ki in assay [1] is 0.07 nM; in assay [6], 0.03 nM; in assay [2], 0.17 nM; in assay [3], 0.04 nM.
Take `COc1ccc(-n2nc3c4cc(Cl)ccc4[nH]cc-3c2=O)cc1`: the inhibitory constant (Ki) in assay [1] stood at 0.2 nM; in assay [2] it was 0.32 nM; in assay [3], 0.2 nM; in assay [4], 1.9 nM.
With `CN1Cc2c(C(=O)OC(C)(C)C)ncn2-c2ccc(N=[N+]=[N-])cc2C1=O`, the Ki in assay [6] stood at 22.1 nM; in assay [3] it was 9.84 nM. Besides, the Ratio in assay [5] was 24.3.
For the compound `COC(=O)c1cc2c3cc(SC#N)ccc3nc-2c[nH]1`, the Ki was 3.41 nM in assay [1], 141 nM in assay [2], 30 nM in assay [3] and > 10000 nM in assay [4].
As to `O=[N+]([O-])c1ccc2[nH]c3cnc([N+](=O)[O-])cc3c2c1`, the inhibitory constant (Ki) in assay [1] is 12.9 nM; in assay [6] it was 83.1 nM; in assay [2], 314 nM; in assay [4], > 50000 nM.
For the compound `N#CSc1ccc2[nH]c3cnc(SC#N)cc3c2c1`, the Ki is 13.6 nM in assay [1], 423 nM in assay [6], 2910 nM in assay [2] and > 5000 nM in assay [4].
On to `CCOC(=O)c1ncn2c1CN(C)C(=O)c1cc(C#N)ccc1-2`, for which, in assay [5], the Ratio was 1.7.
Take `CCOC(=O)c1ncn2c1[C@@H]1CCCN1C(=O)c1ccccc1-2`: the Ki in assay [1] was 7.3 nM; in assay [2] it was 1.6 nM; in assay [3], 7.1 nM; in assay [4], > 300 nM. Moreover, the Ratio in assay [5] was 4.6.
As to `COc1ccc2c(c1)C(=O)N(C)Cc1c(C(=O)OC(C)(C)C)ncn1-2`, in assay [5], the Ratio was determined as 23.
Take `CC#Cc1ccc2c(c1)C(=O)N(C)Cc1c(C(=O)OCC)ncn1-2`: the Ratio in assay [5] stood at 6.
As to `CCOC(=O)c1ncn2c1CN(C)C(=O)c1cc(OCC)ccc1-2`, in assay [5], the Ratio is 12.4.
`CCOC(=O)c1[nH]cc2nc3ccc(OCc4ccc5ccccc5c4)cc3c-2c1COC`: the Ki in assay [1] is 15.4 nM; in assay [2] it was 323 nM; in assay [3], 293 nM; in assay [4], > 1000 nM.
In the case of `C#Cc1ccc2c(c1)C(=O)N1CCC[C@H]1c1c(-c3nc(CC)no3)ncn1-2`, in assay [5], the Ratio came out at 36.
In the case of `C#Cc1ccc2c(c1)C(=O)N1CCC[C@H]1c1c(C(=O)OCC)ncn1-2`, the Ratio in assay [5] is 45.
Same read-out and setting: as for `CCOCc1ncn2c1CN(C)C(=O)c1cc(Cl)ccc1-2`, the figure is > 3.6; as for `C#Cc1ccc2c(c1)C(=O)N1CCC[C@@H]1c1c(C(=O)OCC)ncn1-2`, 39.
For `CCOC(=O)c1ncn2c1[C@@H]1CCN1C(=O)c1cc(C#C[Si](C)(C)C)ccc1-2`, the Ratio in assay [5] was 32.
On to `CCc1ccc2c(c1)C(=O)N(C)Cc1c(C(=O)OC(C)(C)C)ncn1-2`, for which the Ratio in assay [5] is 8.6.

The values are drawn from ChEMBL document CHEMBL1132940, “Pharmacophore/receptor models for GABA(A)/BzR subtypes (alpha1beta3gamma2, alpha5beta3gamma2, and alpha6beta3gamma2) via a comprehensive ligand-mapping approach” (J Med Chem, 2000).
